For experiment [1], the target named is T1, Cholecystokinin receptor type A (Rattus norvegicus, UniProt P30551).
T1 sequence (P30551 whole entry): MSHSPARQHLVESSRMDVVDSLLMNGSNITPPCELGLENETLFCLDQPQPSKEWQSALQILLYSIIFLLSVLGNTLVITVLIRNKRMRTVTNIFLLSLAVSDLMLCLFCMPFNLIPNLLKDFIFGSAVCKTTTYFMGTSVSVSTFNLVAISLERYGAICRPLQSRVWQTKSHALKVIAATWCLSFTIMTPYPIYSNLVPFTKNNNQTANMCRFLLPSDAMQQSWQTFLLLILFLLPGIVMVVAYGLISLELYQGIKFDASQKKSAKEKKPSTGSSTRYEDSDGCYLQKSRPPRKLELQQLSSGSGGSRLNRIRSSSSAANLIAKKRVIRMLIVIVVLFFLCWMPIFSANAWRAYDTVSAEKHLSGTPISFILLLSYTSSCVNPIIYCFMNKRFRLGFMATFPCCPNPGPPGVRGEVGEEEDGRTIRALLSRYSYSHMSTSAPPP
In words: Binding affinity by competitive inhibition of the radioligand [3H]pCCK-8 at Cholecystokinin type A receptor from rat pancreas. The essentials: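 Rat pancreas homogenized in Pipes HCl pH 6.5 with 30 mM MgCl2, centrifuged twice at 50000g, 4 °C. Membranes (0.2 mg protein/tube) incubated with 0.5 nM [3H]pCCK-8 plus bacitracin and soybean trypsin inhibitor (0.2 mg/mL each) for 120 min at 25 °C. Ki from displacement curves by Cheng–Prusoff. Seven concentrations in triplicate, at least three experiments.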

For experiment [2], the target named is T2, Gastrin/cholecystokinin type B receptor (Rattus norvegicus, UniProt P30553).
T2 sequence (P30553 whole entry): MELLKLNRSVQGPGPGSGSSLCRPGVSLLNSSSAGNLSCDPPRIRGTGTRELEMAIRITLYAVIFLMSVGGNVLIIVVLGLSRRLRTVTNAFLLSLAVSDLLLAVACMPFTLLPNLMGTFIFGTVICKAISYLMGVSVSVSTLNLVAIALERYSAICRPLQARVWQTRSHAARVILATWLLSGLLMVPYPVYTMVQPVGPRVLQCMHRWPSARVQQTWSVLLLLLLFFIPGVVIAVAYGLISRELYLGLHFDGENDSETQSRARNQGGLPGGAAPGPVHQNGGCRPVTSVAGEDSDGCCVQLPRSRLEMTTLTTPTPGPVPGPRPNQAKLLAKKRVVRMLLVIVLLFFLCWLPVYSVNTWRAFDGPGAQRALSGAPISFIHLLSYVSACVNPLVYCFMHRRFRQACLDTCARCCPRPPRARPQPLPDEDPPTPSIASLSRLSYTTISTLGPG
In words: Binding affinity by competitive inhibition of the radioligand [3H]pCCK-8 at Cholecystokinin type B receptor from rat cerebral cortex membrane. It is filed as tissue-based.

For experiment [3], the system named is Rattus norvegicus. The experiment is described as follows: Compound (CCK1 antagonist) was administered orally for the effect of increase in plasma amylase activity induced by caerulein in rat at the dose of 0.1 mg/kg. It is filed as functional. To be noted: route oral. In outline: (§1)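 Caerulein pancreatitis in fasted (24 h) male Wistar rats (190–210 g): four hourly sc injections of 10 µg/kg. Antagonist dosed orally (0.25 mL/100 g; 0.1 or 1 mg/kg) 60 min before the first caerulein injection. Plasma drawn 3 h after the final injection. Amylase and lipase activities read with commercial kits, in IU/mL. Comparisons by ANOVA plus Scheffé's test against caerulein.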

The test system of experiment [4] is Rattus norvegicus. In words: Compound (CCK1 antagonist) was administered orally for the effect of increase in plasma amylase activity induced by caerulein in rat at the dose of 1 mg/kg. It is filed as functional. To be noted: route oral. The essentials: as §1
Experiment [5] relates to Rattus norvegicus. In words: Compound (CCK1 antagonist) was administered intraperitoneally for the effect of increase in plasma lipase activity induced by caerulein in rat at the dose of 0.1 mg/kg. It is filed as functional. Particulars: route intraperitoneal. In outline: (§2)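 Male Wistar rats (190–210 g), fasted 24 h, given four sc caerulein injections (10 µg/kg) at hourly intervals. Antagonist given ip (0.25 mL/100 g; 0.1 or 1 mg/kg) 30 min before the first caerulein dose. Blood taken 3 h after the last injection. Plasma amylase and lipase measured by commercial kits, in IU/mL. Statistics by ANOVA with Scheffé's test against caerulein alone.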

Experiment [6] relates to Rattus norvegicus. The experiment is described as follows: Compound (CCK1 antagonist) was administered intraperitoneally for the effect of increase in plasma lipase activity induced by caerulein in rat at the dose of 1 mg/kg. Particulars: route intraperitoneal. It is filed as functional. The essentials:
as §2

Experiment [7] concerns Rattus norvegicus. In words: Compound (CCK1 antagonist) was administered orally for the effect of increase in plasma lipase activity induced by caerulein in rat at the dose of 1 mg/kg. It is filed as functional. To be noted: route oral. The essentials:
as §1

Experiment [8] deals with Rattus norvegicus. The experiment is described as follows: Compound (CCK1 antagonist) was administered intraperitoneally for the effect of increase in plasma amylase activity induced by caerulein in rat at the dose of 0.1 mg/kg. It is filed as functional. Particulars: route intraperitoneal. In outline:
as §2

Experiment [9] has as its system Rattus norvegicus. In words: Compound (CCK1 antagonist) was administered intraperitoneally for the effect of increase in plasma amylase activity induced by caerulein in rat at the dose of 1 mg/kg. Particulars: route intraperitoneal. It is filed as functional. The essentials:
as §2

Experiment [10] deals with Rattus norvegicus. The experiment is described as follows: Compound (CCK1 antagonist) was administered orally for the effect of increase in plasma lipase activity induced by caerulein in rat at the dose of 0.1 mg/kg. It is filed as functional. To be noted: route oral. The essentials: as §1

These results are taken from ChEMBL document CHEMBL1132468, “5-(Tryptophyl)amino-1,3-dioxoperhydropyrido[1,2-c]pyrimidine-based potent and selective CCK(1) receptor antagonists: structural modifications at the tryptophan domain” (J Med Chem, 1999).

Molecules are shown by their SMILES. Where only a bound is given, the exact number is not on record here.

Broadly, the IC50 is the concentration needed to halve the response being measured. Lower therefore signals higher potency.

For `N[C@@H](Cc1c[nH]c2ccccc12)C(=O)N[C@H]1CCCN2C(=O)N(Cc3ccccc3)C(=O)C[C@@H]12`, the half-inhibitory concentration (IC50) was over 1000 nM in [1] and over 10000 nM in experiment [2].

Turning to `N#C[C@@H](N[C@@H]1CCCN2C(=O)N(Cc3ccccc3)C(=O)C[C@H]12)[C@H](Cc1c[nH]c2ccccc12)NC(=O)OCc1ccccc1`, the IC50 in experiment [1] is over 1000 nM; in experiment [2], over 10000 nM.

As to `N[C@@H](Cc1c[nH]c2ccccc12)C(=O)N[C@@H]1CCCN2C(=O)N(Cc3ccccc3)C(=O)C[C@H]12`, the figures for the 50% inhibitory concentration (IC50) in experiment [1] and in experiment [2] were over 1000 nM and over 10000 nM, respectively.

Consider `O=C(N[C@H]1CCCN2C(=O)N(Cc3ccccc3)C(=O)C[C@@H]12)[C@H](Cc1c[nH]c2ccccc12)NC(=O)C12CC3CC(CC(C3)C1)C2`, for which the IC50 in experiment [1] worked out at 486 nM; in experiment [2] it was 4390 nM.

As to `CC(C)(C)OC(=O)N1Cc2[nH]c3ccccc3c2CC1C(=O)N[C@H]1CCCN2C(=O)N(Cc3ccccc3)C(=O)C[C@@H]12` (stereo not given in full), the IC50 was over 1000 nM in experiment [1] and over 10000 nM in [2].

In the case of `O=C(Cc1c[nH]c2ccccc12)N[C@H]1CCCN2C(=O)N(Cc3ccccc3)C(=O)C[C@@H]12.O=C(N[C@@H]1CCCN2C(=O)N(Cc3ccccc3)C(=O)C[C@H]12)c1c[nH]c2ccccc12`, the IC50 in experiment [1] was over 1000 nM; in experiment [2], over 10000 nM.

Consider `O=C(N[C@@H]1CCCN2C(=O)N(Cc3ccccc3)C(=O)C[C@@H]12)c1cc2ccccc2[nH]1.O=C(N[C@H]1CCCN2C(=O)N(Cc3ccccc3)C(=O)C[C@H]12)c1cc2ccccc2[nH]1`, for which the concentration for half-maximal inhibition (IC50) in experiment [1] was over 1000 nM; in experiment [2] it was over 10000 nM.

Consider `CC(C)(C)OC(=O)N[C@](C)(Cc1c[nH]c2ccccc12)C(=O)N[C@@H]1CCCN2C(=O)N(Cc3ccccc3)C(=O)C[C@@H]12.CC(C)(C)OC(=O)N[C@](C)(Cc1c[nH]c2ccccc12)C(=O)N[C@H]1CCCN2C(=O)N(Cc3ccccc3)C(=O)C[C@H]12`, for which the IC50 in [2] was over 10000 nM.

Take `CC(C)(C)OC(=O)N[C@@H](Cc1c[nH]c2ccccc12)C(=O)N[C@H]1CCCN2C(=O)N(Cc3ccccc3)C(=O)C[C@@H]12`: the IC50 in [1] was determined as 22.7 nM; in experiment [2], 6150 nM.

Turning to `CC(C)(C)OC(=O)N[C@@H](Cc1ccccc1)C(=O)N[C@@H]1CCCN2C(=O)N(Cc3ccccc3)C(=O)C[C@H]12`, the IC50 is 65.7 nM in experiment [1] and over 10000 nM in experiment [2].

`CC(C)(C)OC(=O)N1Cc2[nH]c3ccccc3c2CC1C(=O)N[C@@H]1CCCN2C(=O)N(Cc3ccccc3)C(=O)C[C@H]12` (stereo not given in full) displayed an IC50 in experiment [2] of over 10000 nM.

With `N#C[C@H](N[C@@H]1CCCN2C(=O)N(Cc3ccccc3)C(=O)C[C@H]12)[C@H](Cc1c[nH]c2ccccc12)NC(=O)OCc1ccccc1`, the IC50 in [1] is over 1000 nM; in [2], over 10000 nM.

As for `CC(C)(C)OC(=O)N[C@H](CN[C@@H]1CCCN2C(=O)N(Cc3ccccc3)C(=O)C[C@H]12)Cc1c[nH]c2ccccc12`, the values for the half-inhibitory concentration (IC50) in experiment [1] and in experiment [2] were over 1000 nM and over 10000 nM, respectively.

As to `CC(C)(C)OC(=O)N[C@@](C)(Cc1c[nH]c2ccccc12)C(=O)N[C@@H]1CCCN2C(=O)N(Cc3ccccc3)C(=O)C[C@@H]12.CC(C)(C)OC(=O)N[C@@](C)(Cc1c[nH]c2ccccc12)C(=O)N[C@H]1CCCN2C(=O)N(Cc3ccccc3)C(=O)C[C@H]12` (single isomer, unassigned), the figures for the IC50 in [1] and in [2] were 42.4 nM and over 10000 nM, respectively.

On to `O=C(N[C@@H](Cc1c[nH]c2ccccc12)C(=O)N[C@H]1CCCN2C(=O)N(Cc3ccccc3)C(=O)CC12)OC1C2CC3CC(C2)CC1C3` (single isomer, unassigned), for which the IC50 in experiment [1] was found to be 340 nM; in experiment [2] it was 3430 nM.

Regarding `CC(C)(C)OC(=O)N[C@@H](Cc1c[nH]c2ccccc12)[C@H](C#N)N[C@@H]1CCCN2C(=O)N(Cc3ccccc3)C(=O)CC12` (single isomer, unassigned), the concentration for half-maximal inhibition (IC50) is 7.69 nM in experiment [1] and over 10000 nM in [2].

As for `CC(C)(C)OC(=O)N[C@@H](Cc1c[nH]c2ccccc12)[C@@H](C#N)N[C@@H]1CCCN2C(=O)N(Cc3ccccc3)C(=O)CC12` (single isomer, unassigned), the 50% inhibitory concentration (IC50) is 32.6 nM in experiment [1] and over 10000 nM in [2].

For `CC(C)(C)NC(=O)N[C@@H](Cc1c[nH]c2ccccc12)C(=O)N[C@@H]1CCCN2C(=O)N(Cc3ccccc3)C(=O)CC12` (single isomer, unassigned), the results for the 50% inhibitory concentration (IC50) in [1] and in experiment [2] were 0.91 nM and over 10000 nM, respectively. Further, the “Increase in plasma amylase” value in experiment [3] was found to be 28939 IU ml-1; in experiment [4], 19967 IU ml-1; in experiment [8], 27103 IU ml-1; in [9], 5326 IU ml-1. Moreover, the “Increase in plasma lipase” value amounted to 1667 IU ml-1 in [5], 36 IU ml-1 in experiment [6], 1062 IU ml-1 in [7] and 2200 IU ml-1 in experiment [10].

As to `CC(C)(C)CC(=O)N[C@@H](Cc1c[nH]c2ccccc12)C(=O)N[C@@H]1CCCN2C(=O)N(Cc3ccccc3)C(=O)CC12` (single isomer, unassigned), the values for the half-inhibitory concentration (IC50) in experiment [1] and in [2] were 4.43 nM and over 10000 nM, respectively. For the same compound, the “Increase in plasma amylase” value in experiment [3] amounted to 51420 IU ml-1; in experiment [4], 46591 IU ml-1; in [8], 61102 IU ml-1; in experiment [9] it was 28015 IU ml-1. Also, the “Increase in plasma lipase” value in experiment [5] is given as 2956 IU ml-1; in experiment [6] it was 1140 IU ml-1; in [7], 3375 IU ml-1; in experiment [10] it was 3089 IU ml-1.

With `CC(C)(C)OC(=O)N[C@@H](Cc1c[nH]c2ccccc12)C(=O)N[C@@H]1CCCN2C(=O)N(Cc3ccccc3)C(=O)CC12` (single isomer, unassigned) [IQM-95333], the IC50 in [1] was 1.59 nM; in experiment [2], over 10000 nM. Also, the “Increase in plasma amylase” value is listed as 37753 IU ml-1 in experiment [3], 31205 IU ml-1 in experiment [4], 35985 IU ml-1 in [8] and 2721 IU ml-1 in experiment [9]. Moreover, the “Increase in plasma lipase” value in experiment [5] turned out to be 1943 IU ml-1; in [6] it was 112 IU ml-1; in experiment [7] it was 1948 IU ml-1; in experiment [10], 2837 IU ml-1.

As to `CN1C(=O)[C@@H](NC(=O)c2cc3ccccc3[nH]2)N=C(c2ccccc2)c2ccccc21` [DEVAZEPIDE], the “Increase in plasma amylase” value in experiment [3] worked out at 7733 IU ml-1; in experiment [4], 4578 IU ml-1; in [8], 8793 IU ml-1; in experiment [9], 3650 IU ml-1. Further, the “Increase in plasma lipase” value is 125 IU ml-1 in [5], 26 IU ml-1 in experiment [6], 57 IU ml-1 in experiment [7] and 871 IU ml-1 in [10].
